In the library only some 2.4% were active in any assay of this set; here they are far more common.
MT1-MMP act inh: inhibitors of human MT1-MMP activation. P50281. HT1080 RFP-PRO-GFP cells, GFP/RFP ratio fluorescence, overnight; percent of plate control window, DMSO zero. GFP/RFP ratio change, % at 20 µM. 360,000 compounds, 0.061% hits. AID 651647;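 active = GFP/RFP ratio change of at least 30% with cell ATP level not reduced by more than half and red fluorescence within 50% of control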
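Material: RFP-PRO-GFP reporter HT1080 cells. Dosing: single-point 20 µM compound, 1% DMSO. Controls: DMSO and RFP-L50D-GFP cell wells. Timing: cells overnight before dosing, compound overnight, 37 °C, 5% CO2. Measure: GFP/RFP fluorescence ratio.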
SENP1 FRET inh: SENP1 (human) catalytic domain inhibition. Q9P0U3. inhibition, % at 10 µM. recombinant SENP1 catalytic domain, CyPet-SUMO1-YPet FRET cleavage. 360,000 compounds, 0.21% hits. AID 624204;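 active = inhibition at least 30% at 10 µM, raw YFP signal under a set limit, fluorescence ratio 0.5 to 1.5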
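Assay system: hSENP1 catalytic domain, recombinant. Amount: SENP1 enzyme, 20 pM final. Schedule: 50 min reaction, RT, dark. Technique: FRET, CFP and YFP emission. Control set: no-enzyme wells low, DMSO-plus-enzyme wells high control.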
Myeloid diff MLP: myeloid differentiation induction. ER-HoxA9 myeloid progenitors, lysozyme-GFP differentiation, flow cytometry. calls only at 10 µM. 360,000 compounds, 1% hits;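 active = normalized GFP-positive differentiation at or above the plate's own cutoff, the solvent-only control mean plus 3 SD; inconclusive = no clear call, values can overlap the other calls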;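 also: cells exposed to compound for four days before flow analysis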
beta cell repl: inducers of beta-cell replication in MIN6 cells; proliferation, % at 10 µM; MIN6 cells proliferation, ATPlite luminescence, 48 h; cells starved in 0.2% serum; 100% = growth in 10% serum; 330,000 compounds, 0.29% hits; AID 2380;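 active = compounds whose signal lies at least 3.5 SD above the mean of all wells on their plate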
DAGLB inhibitor: diacylglycerol lipase beta (human) inhibition | Q8NCG7 | HEK293T DAGLB membrane lysate, EnzChek fluorogenic substrate | inhibition, % at 5.17 µM | 340,000 compounds, 0.059% hits | AID 504411; in the data active = inhibition above about 34%
Target sequence (Q8NCG7 whole entry, looked up): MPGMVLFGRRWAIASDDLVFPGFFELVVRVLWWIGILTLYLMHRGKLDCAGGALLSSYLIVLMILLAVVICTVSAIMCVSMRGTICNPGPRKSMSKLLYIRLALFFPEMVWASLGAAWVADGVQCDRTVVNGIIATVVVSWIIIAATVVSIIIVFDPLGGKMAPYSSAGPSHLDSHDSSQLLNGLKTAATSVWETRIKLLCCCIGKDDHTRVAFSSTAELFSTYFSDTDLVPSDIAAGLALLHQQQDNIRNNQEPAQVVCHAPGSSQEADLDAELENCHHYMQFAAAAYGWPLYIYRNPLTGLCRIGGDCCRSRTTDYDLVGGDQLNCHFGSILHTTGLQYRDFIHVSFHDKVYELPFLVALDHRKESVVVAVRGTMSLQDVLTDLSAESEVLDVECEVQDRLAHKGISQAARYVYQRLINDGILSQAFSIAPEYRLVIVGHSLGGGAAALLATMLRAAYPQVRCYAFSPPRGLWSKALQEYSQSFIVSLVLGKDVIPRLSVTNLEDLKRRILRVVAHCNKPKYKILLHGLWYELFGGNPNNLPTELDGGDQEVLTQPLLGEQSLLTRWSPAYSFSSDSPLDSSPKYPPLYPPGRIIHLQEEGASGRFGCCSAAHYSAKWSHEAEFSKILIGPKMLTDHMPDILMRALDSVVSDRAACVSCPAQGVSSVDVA
CendR NRP1 mod: modulators of CendR peptide binding to human neuropilin-1. O14786. FAM-RPARPAR peptide binding to NRP-1, fluorescence polarization. inhibition, % at 25 µM. 360,000 compounds, 0.85% hits. AID 602438;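 active = inhibition or corrected inhibition above about 18%, plus a signal ratio from 0.5 to 1.5, limit read from the data, passing the limit was not always enough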
Large screens that a line does not name were inactive.

COc1cc(OC)c(C(=O)OCC(=O)Nc2cc(C)on2)cc1OC	CendR NRP1 mod 36
Cc1cc(=O)n2[nH]c(SCc3ccc(Cl)cc3)nc2n1	none
CCSc1nnc(-c2cnn(-c3ccccc3)c2-n2cccc2)n1C	CendR NRP1 mod 44
Cc1cc(C)cc(Nc2nc(-c3ccc(S(=O)(=O)N4CCCC4)cc3)cs2)c1	Myeloid diff MLP active
CN1C(=S)SC(N(O)C(=O)Nc2cccc3ccccc23)C1(C)C (stereo unspecified)	CendR NRP1 mod 31
COc1ccc(CCNC(=O)c2c(O)c3cccc4c3n(c2=O)CC4)cc1OC	CendR NRP1 mod 44
O=c1cc(-c2ccccc2Cl)oc2ccc([N+](=O)[O-])c(O)c12	none
O=C(c1cccc(S(=O)(=O)NCc2ccccc2)c1)N1CCN(c2ccccc2)CC1	Myeloid diff MLP active
COc1cc(C2NC(=O)c3ccccc3O2)ccc1OC(C)C (stereo unspecified)	Myeloid diff MLP active
O=C1NCCCCC1NS(=O)(=O)c1ccc(Cl)cc1 (stereo unspecified)	none
CCc1ccc(Nc2nnc(SC3CCOC3=O)s2)cc1 (stereo unspecified)	none
CC(=O)Nc1cccc(/C(C)=N\NC(=O)c2ccc(Cn3nc([N+](=O)[O-])c(Cl)c3C)o2)c1	none
CN(C)CCCOC(=O)c1cc2ccccc2o1	CendR NRP1 mod 24
CCN1C(=O)[C@@H]2[C@@H](c3ccc(-c4cc(C(C)=O)cs4)cc3)N3CCC[C@@]3(C(=O)OC)[C@@H]2C1=O	CendR NRP1 mod 24.4 (no result: beta cell repl)
Cc1ccccc1CNCCCSc1ncccn1	none
CCc1nnc(NC(=O)COc2ccc([N+](=O)[O-])cc2)s1	none
COc1ccc(/C=C/C(=O)NCc2cccnc2)cc1	none
CCN1C(=O)c2cccc3c(Cl)ccc(c23)C1=O	none
Nc1ccc2nc3c(=O)n(CCc4ccccc4)c(=O)[nH]c3nc2c1	Myeloid diff MLP active (no result: DAGLB inhibitor)
O=C(NCc1cccnc1)c1ccc(N2CCOCC2)c([N+](=O)[O-])c1	none
COc1ccc(C=CC(O)CCN2CCC3CCC(C3)C2)cc1 (stereo unspecified)	CendR NRP1 mod 24 (no result: beta cell repl)
O=C(CSc1nnc(CNC(=O)C23CC4CC(CC(C4)C2)C3)n1-c1ccccc1)Nc1ccc(F)cc1	CendR NRP1 mod 27
CC12CNCC(C)(CN(C(c3ccccc3)c3ccccc3)C1)C2	CendR NRP1 mod 31
CCCCN(C)C1=CC2=CC(=C(C#N)C#N)CCC2CC1 (stereo unspecified)	Myeloid diff MLP active
O=C1c2ccccc2-c2onc3c(N4CCN(CCO)CC4)cc(N4CCN(C(=O)c5ccco5)CC4)c1c23	SENP1 FRET inh 32, Myeloid diff MLP active
CC(C)CN=CC1=C(O)c2ccccc2C1=O	CendR NRP1 mod 23
NCCCC(N)(C(=O)O)C(F)F (stereo unspecified)	Myeloid diff MLP active
Cc1nn(-c2ccccc2)c(C)c1C(=O)OCC(=O)N(C)c1c(N)n(Cc2ccccc2)c(=O)[nH]c1=O	none
Cc1sc2ncnc(SCC(=O)NC(=O)NCc3ccco3)c2c1C	Myeloid diff MLP active
Cc1nc(SCC(=O)NCc2ccco2)c2c(C)c(C)sc2n1	none
O=C(O)CCCNc1cc(N2CCN(C(=O)c3ccco3)CC2)c2noc3c2c1C(=O)c1ccccc1-3	SENP1 FRET inh 83
Cc1ccnc(NC(=O)CCC(=O)N(CC(=O)NCc2ccccc2)Cc2ccc(F)cc2)c1	Myeloid diff MLP active
Oc1ccc2ccccc2c1N=Nc1ccccn1	none (no result: Myeloid diff MLP)
O=C(NCCCN1CCCC1=O)Nc1ccc(Cl)cc1Cl	none
O=C(Cn1nnc(-c2ccc(CN3CCOCC3)cc2)n1)N(c1ccccc1)c1ccccc1	none
CC(C)(C)NC(=O)CN(C(=O)Cn1nnc(-c2ccc(Cl)cc2)n1)C1CCN(Cc2ccccc2)CC1	none
C#CCn1cc(/C=N/Nc2nc3ccccc3[nH]2)c2ccccc21	none
CC(C)[C@H]1C=C(C(=O)O)O[C@@H](OCc2ccc(CO)cc2)C1	none
O=C(O)c1ccccc1CSc1nc2ccccc2n1Cc1ccccc1C(=O)O	Myeloid diff MLP active
CCOc1ccc2nc(NC(=S)N(C)C)sc2c1	Myeloid diff MLP active
CC(=O)c1cccc(S(=O)(=O)N2CCC(C(=O)O)CC2)c1	none
CC1(C)S[C@@H]2C(C(=O)OCc3ccccc3)NC(=O)N2C1C(=O)OCc1ccccc1 (stereo partly specified)	CendR NRP1 mod 33.5
COc1ccc(C(=O)Nc2cccnc2Sc2ccc(Cl)cc2)cc1	none (no result: DAGLB inhibitor)
CC(=O)Oc1cc2cccc(OC(C)=O)c(=O)c2c(OC(C)=O)c1OC(C)=O	CendR NRP1 mod 30
COC(=O)c1ccc2c(c1)C(C)(C)C(/C=C/c1ccc(O)cc1)=[N+]2C	none (no result: Myeloid diff MLP)
COc1ccc(/C=N/N=C2/CC(C)(C)Cc3n[nH]c(=O)cc32)cc1	CendR NRP1 mod 50
NS(=O)(=O)c1ccc(CCNC(=O)c2ccc(OCC3CCCO3)cc2)cc1 (stereo unspecified)	none
O=C(CSc1nnc(CNC(=O)C23CC4CC(CC(C4)C2)C3)n1-c1ccc(F)cc1)Nc1ccccc1	none
NNC(=O)c1oc2nc(-c3ccc(Cl)cc3)cc(-c3ccccc3)c2c1N	Myeloid diff MLP active (no result: beta cell repl)
COc1ccc(N/C=C/C(=O)c2ccc(C)cc2)c([N+](=O)[O-])c1	none
COc1ccc2c(c1)c(CC(=O)Nc1ccccc1OC)c(C)n2C(=O)c1ccc(Cl)cc1	none
O=C(/C=C/c1cccs1)NC(=S)NNC(=O)Cc1cccs1	CendR NRP1 mod 29
O=C1NC[C@H](Cc2ccc(O)cc2)N(CCc2cccc(F)c2)C1=O	none (no result: beta cell repl, DAGLB inhibitor)
C=CCNC(=O)c1onc(CSc2ccccc2)c1C(=O)NCC=C	none
CCOC(=O)[C@]12CCCC=C1N(Cc1ccccc1)C(=O)[C@H](CC(=O)N1CCN(C(=O)c3ccco3)CC1)C2	none (no result: beta cell repl, DAGLB inhibitor)
COc1ccc(CCNC(=O)CN(c2ccc(OC)c(OC)c2)S(=O)(=O)c2ccccc2)cc1OC	none
COc1ccc(OCc2nc(N)nc(Nc3cccc(C)c3C)n2)cc1	CendR NRP1 mod 26
COc1cc(NC(=O)COC(=O)Cc2ccc(-c3ccccc3)cc2)cc(OC)c1	none
CSc1ccc(C=NNc2ccc(S(=O)(=O)Nc3ccccc3C(=O)O)cc2[N+](=O)[O-])cc1	Myeloid diff MLP active
Cc1c(Br)c([N+](=O)[O-])nn1C(C)C(=O)NCc1cccs1 (stereo unspecified)	none
COc1ccc(OC)c(NC(=O)Nc2ccc3c(c2)OCO3)c1	none
c1ccc(OCCCc2nc(-c3ccccn3)no2)cc1	none
CCn1cnc2cc(NCc3ccc(OC)cc3)ccc21	none
Cc1ccc(S(=O)(=O)Oc2ccccc2[N+](=O)[O-])cc1	CendR NRP1 mod 20 (no result: beta cell repl)
